Data set [1] deals with Tyrosine-protein kinase BTK (Homo sapiens, UniProt Q06187). The experiment in a line: Inhibition of human recombinant BTK incubated for 5 mins by HTRF kinase assay.
The target of data set [2] is Tyrosine-protein kinase JAK2 (Homo sapiens, UniProt O60674). As to the kind of experiment: Inhibition of JAK2 (unknown origin) using poly (Glu-Tyr, 4:1) substrate incubated for 60 mins by ELISA method. The method, boiled down: (§1)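 ELISA on wells precoated overnight at 37 °C with 0.2 mg/mL poly(Glu-Tyr, 4:1). Kinase and 0.01 mmol/L ATP in reaction medium, plus inhibitor at various concentrations in 1% DMSO, were reacted for 60 min at 37 °C. Anti-phosphotyrosine antibody and HRP anti-mouse IgG followed, with TMB read-out stopped by 2 M H2SO4 and OD at 450 nm. IC50 came from regression of concentration/inhibition data.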
Tyrosine-protein kinase JAK2, sequence (O60674 whole entry): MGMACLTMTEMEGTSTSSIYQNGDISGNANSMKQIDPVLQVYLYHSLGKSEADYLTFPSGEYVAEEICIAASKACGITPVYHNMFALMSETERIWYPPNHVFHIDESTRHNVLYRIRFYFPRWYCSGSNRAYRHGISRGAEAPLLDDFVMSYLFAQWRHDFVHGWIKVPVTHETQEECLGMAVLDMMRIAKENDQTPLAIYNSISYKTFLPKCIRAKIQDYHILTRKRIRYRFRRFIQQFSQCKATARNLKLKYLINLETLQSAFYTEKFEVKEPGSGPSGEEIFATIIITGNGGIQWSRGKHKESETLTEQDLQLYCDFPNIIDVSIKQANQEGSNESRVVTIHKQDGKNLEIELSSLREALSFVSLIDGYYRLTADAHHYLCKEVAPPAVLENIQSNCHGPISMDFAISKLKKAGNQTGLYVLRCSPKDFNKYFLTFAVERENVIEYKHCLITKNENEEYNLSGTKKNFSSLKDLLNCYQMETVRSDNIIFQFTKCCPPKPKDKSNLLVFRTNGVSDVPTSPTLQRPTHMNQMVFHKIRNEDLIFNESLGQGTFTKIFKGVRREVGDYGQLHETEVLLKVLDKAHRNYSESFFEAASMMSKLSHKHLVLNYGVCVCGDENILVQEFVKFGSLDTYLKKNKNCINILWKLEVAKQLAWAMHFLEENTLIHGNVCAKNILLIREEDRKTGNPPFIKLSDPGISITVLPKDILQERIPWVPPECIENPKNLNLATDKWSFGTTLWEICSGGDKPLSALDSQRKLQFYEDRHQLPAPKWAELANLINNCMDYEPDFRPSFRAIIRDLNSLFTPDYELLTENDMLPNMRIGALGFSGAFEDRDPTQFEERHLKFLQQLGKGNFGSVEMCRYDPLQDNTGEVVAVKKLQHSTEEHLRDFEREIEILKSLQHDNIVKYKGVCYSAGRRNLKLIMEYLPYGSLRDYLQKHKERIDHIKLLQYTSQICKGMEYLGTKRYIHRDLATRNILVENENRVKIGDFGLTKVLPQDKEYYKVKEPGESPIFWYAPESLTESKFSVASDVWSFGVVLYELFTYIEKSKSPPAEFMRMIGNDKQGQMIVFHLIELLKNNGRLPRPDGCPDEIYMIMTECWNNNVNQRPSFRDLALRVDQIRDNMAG
Background: In an ELISA, binding on a coated surface is turned into a signal by an enzyme label.

Data set [3] has as its target T1, Tyrosine-protein kinase JAK3 (Homo sapiens, UniProt P52333).
T1 sequence (P52333 whole entry): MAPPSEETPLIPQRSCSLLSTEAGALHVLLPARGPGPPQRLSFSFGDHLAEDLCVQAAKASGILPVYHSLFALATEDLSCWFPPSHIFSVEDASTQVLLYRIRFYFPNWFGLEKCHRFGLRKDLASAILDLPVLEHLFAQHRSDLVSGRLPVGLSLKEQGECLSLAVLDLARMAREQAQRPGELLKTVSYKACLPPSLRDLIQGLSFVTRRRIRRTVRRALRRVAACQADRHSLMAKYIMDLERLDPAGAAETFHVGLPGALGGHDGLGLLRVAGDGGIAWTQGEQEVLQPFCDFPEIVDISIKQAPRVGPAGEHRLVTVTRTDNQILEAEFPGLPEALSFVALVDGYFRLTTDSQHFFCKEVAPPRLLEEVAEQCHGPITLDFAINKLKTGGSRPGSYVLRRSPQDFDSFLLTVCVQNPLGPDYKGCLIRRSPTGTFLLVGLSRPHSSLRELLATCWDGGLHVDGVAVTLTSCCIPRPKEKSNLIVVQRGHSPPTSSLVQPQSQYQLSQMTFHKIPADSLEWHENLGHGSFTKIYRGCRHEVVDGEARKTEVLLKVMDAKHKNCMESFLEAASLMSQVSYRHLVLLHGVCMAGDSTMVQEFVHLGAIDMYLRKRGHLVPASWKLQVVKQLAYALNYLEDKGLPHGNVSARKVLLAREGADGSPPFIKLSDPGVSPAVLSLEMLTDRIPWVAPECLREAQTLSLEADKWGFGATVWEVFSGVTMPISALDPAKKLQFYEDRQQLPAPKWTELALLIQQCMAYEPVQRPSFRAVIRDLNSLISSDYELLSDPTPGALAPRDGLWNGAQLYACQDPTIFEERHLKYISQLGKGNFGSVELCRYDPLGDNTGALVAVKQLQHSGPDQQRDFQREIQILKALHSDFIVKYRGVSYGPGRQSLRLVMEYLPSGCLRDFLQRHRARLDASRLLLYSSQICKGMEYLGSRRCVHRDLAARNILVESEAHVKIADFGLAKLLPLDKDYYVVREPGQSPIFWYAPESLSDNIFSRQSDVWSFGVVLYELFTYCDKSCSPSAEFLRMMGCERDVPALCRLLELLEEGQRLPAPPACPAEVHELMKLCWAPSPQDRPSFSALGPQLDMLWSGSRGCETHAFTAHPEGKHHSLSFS
As to the kind of experiment: Inhibition of JAK3 (unknown origin) using poly (Glu-Tyr, 4:1) substrate incubated for 60 mins by ELISA method. The method, boiled down:
as §1

For data set [4], the target named is Vascular endothelial growth factor receptor 2 (Homo sapiens, UniProt P35968). As to the kind of experiment: Inhibition of KDR (unknown origin) using poly (Glu-Tyr, 4:1) substrate incubated for 60 mins by ELISA method. Summed up: as §1
Vascular endothelial growth factor receptor 2, sequence (P35968 whole entry): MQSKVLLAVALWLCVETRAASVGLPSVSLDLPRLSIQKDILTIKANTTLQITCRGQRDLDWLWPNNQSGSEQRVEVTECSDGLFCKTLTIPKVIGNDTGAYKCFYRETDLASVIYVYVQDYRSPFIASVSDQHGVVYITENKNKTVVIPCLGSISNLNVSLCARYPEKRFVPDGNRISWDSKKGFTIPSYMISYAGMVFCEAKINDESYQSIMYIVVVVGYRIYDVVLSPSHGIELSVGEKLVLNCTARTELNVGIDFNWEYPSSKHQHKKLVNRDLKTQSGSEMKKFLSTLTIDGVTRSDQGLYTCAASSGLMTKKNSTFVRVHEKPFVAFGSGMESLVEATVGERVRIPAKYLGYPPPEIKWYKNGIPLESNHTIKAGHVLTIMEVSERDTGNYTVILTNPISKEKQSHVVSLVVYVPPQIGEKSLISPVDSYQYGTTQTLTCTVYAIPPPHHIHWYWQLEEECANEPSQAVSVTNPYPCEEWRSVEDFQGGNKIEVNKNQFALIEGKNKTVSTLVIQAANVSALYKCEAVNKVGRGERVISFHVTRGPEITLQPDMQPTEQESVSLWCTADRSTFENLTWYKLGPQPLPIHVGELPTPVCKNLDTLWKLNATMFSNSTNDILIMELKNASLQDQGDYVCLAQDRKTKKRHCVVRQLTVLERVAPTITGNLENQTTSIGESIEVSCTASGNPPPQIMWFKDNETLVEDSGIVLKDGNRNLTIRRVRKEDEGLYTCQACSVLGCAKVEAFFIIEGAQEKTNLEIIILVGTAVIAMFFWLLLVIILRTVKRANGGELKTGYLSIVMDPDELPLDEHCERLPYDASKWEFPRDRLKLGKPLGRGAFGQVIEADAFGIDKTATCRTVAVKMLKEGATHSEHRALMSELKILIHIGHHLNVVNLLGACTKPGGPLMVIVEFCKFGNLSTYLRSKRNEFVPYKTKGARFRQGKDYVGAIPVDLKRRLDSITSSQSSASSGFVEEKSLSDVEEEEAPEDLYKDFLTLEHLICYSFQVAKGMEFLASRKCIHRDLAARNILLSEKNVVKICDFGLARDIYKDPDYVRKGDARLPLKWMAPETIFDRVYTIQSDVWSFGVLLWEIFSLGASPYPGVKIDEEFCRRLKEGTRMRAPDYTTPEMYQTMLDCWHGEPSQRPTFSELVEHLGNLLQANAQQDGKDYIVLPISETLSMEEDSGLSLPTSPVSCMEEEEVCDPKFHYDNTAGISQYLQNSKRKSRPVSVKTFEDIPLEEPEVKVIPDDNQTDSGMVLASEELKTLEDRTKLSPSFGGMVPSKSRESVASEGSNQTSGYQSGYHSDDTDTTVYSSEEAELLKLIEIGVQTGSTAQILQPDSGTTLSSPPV
In data set [5] the target is Hepatocyte growth factor receptor (Homo sapiens, UniProt P08581). As to the kind of experiment: Inhibition of c-MET (unknown origin) using poly (Glu-Tyr, 4:1) substrate incubated for 60 mins by ELISA method. The method, boiled down:
as §1

Data set [6] can be described thus: Cmax in Sprague-Dawley rat at 10 mg/kg, po by LC-MS/MS method. The data set is classed as ADME, organism-based. Set-up: dose 10 mg/kg, route oral. The settings on record: in vivo. The method, boiled down: (§2)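 Male SD rats, 3 per route (180-240 g), dosed 2.5 mg/kg iv or 10 mg/kg po at 5 mL/kg. Blood was sampled from 2 min to 24 h, centrifuged at 4000 rpm for 5 min at 4 °C and protein-precipitated. Plasma was quantified by LC/MS/MS in SRM mode with an internal standard. PK parameters came from noncompartmental analysis.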

Data set [7] can be described thus: Cmax in Sprague-Dawley rat at 2.5 mg/kg, iv by LC-MS/MS method. On the set-up: dose 2.5 mg/kg, route intravenous. In kind it is ADME, organism-based. The settings on record: in vivo. The method, boiled down:
as §2

Data set [8] is described as follows: Tmax in Sprague-Dawley rat at 2.5 mg/kg, iv by LC-MS/MS method. The settings on record: in vivo. In kind it is ADME, organism-based. The method, boiled down: as §2
Data set [9] in a line: Half life in Sprague-Dawley rat at 2.5 mg/kg, iv by LC-MS/MS method. The data set is classed as ADME, organism-based. The settings on record: in vivo. Summed up:
as §2

The nature of data set [10]: Oral bioavailability in Sprague-Dawley rat at 10 mg/kg by LC-MS/MS method. In kind it is ADME, organism-based. The settings on record: in vivo. The method, boiled down:
as §2

Data set [11] can be described thus: Mean residence time in Sprague-Dawley rat at 2.5 mg/kg, iv by LC-MS/MS method. The data set is classed as ADME, organism-based. The settings on record: in vivo. Summed up:
as §2

Data set [12] is described as follows: AUC (0 to t) in Sprague-Dawley rat at 2.5 mg/kg, iv by LC-MS/MS method. In kind it is ADME, organism-based. The settings on record: in vivo. The method, boiled down:
as §2

Data set [13] is described as follows: Mean residence time in Sprague-Dawley rat at 10 mg/kg, po by LC-MS/MS method. The data set is classed as ADME, organism-based. The settings on record: in vivo. The method, boiled down:
as §2

The nature of data set [14]: Apparent volume of distribution in Sprague-Dawley rat at 2.5 mg/kg, iv by LC-MS/MS method. In kind it is ADME, organism-based. The settings on record: in vivo, read-out: Vz. Summed up:
as §2

A further data set relates to Rattus norvegicus. The experiment in a line: Apparent volume of distribution in Sprague-Dawley rat at 10 mg/kg, po by LC-MS/MS method. In kind it is ADME, organism-based. The settings on record: in vivo. Summed up:
as §2

Data set [15] is described as follows: Tmax in Sprague-Dawley rat at 10 mg/kg, po by LC-MS/MS method. The data set is classed as ADME, organism-based. The settings on record: in vivo. Summed up:
as §2

The nature of data set [16]: Clearance in Sprague-Dawley rat at 2.5 mg/kg, iv by LC-MS/MS method. The data set is classed as ADME, organism-based. The settings on record: in vivo. Summed up: as §2
Data set [17] is described as follows: AUC (0 to t) in Sprague-Dawley rat at 10 mg/kg, po by LC-MS/MS method. In kind it is ADME, organism-based. The settings on record: in vivo. The method, boiled down: as §2
The nature of data set [18]: Clearance in Sprague-Dawley rat at 10 mg/kg, po by LC-MS/MS method. In kind it is ADME, organism-based. The settings on record: in vivo. The method, boiled down: as §2
Data set [19] is described as follows: Half life in Sprague-Dawley rat at 10 mg/kg, po by LC-MS/MS method. In kind it is ADME, organism-based. The settings on record: in vivo. Summed up: as §2

Results on 21 compounds are retold here after ChEMBL document CHEMBL3603780, “Discovery of thieno[3,2-c]pyridin-4-amines as novel Bruton's tyrosine kinase (BTK) inhibitors” (Bioorg Med Chem, 2015).

Tyrosine-protein kinase BTK, sequence (Q06187 whole entry): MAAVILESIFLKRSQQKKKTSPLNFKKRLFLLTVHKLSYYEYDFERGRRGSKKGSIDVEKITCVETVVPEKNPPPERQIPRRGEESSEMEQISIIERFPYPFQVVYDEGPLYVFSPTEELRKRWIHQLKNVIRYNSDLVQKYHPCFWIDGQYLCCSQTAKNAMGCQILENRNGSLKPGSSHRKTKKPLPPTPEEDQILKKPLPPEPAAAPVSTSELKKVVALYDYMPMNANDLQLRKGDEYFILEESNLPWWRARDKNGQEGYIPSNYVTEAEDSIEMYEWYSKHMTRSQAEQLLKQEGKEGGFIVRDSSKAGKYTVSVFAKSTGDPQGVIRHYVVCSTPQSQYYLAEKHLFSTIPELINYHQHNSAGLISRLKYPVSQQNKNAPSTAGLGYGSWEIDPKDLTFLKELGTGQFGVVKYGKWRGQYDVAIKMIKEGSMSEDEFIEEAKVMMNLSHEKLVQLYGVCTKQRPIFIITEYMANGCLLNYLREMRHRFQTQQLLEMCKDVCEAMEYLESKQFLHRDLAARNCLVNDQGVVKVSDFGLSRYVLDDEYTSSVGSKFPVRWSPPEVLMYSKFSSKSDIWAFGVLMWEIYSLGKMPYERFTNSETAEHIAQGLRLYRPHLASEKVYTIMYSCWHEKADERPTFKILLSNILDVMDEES
Hepatocyte growth factor receptor, sequence (P08581 whole entry): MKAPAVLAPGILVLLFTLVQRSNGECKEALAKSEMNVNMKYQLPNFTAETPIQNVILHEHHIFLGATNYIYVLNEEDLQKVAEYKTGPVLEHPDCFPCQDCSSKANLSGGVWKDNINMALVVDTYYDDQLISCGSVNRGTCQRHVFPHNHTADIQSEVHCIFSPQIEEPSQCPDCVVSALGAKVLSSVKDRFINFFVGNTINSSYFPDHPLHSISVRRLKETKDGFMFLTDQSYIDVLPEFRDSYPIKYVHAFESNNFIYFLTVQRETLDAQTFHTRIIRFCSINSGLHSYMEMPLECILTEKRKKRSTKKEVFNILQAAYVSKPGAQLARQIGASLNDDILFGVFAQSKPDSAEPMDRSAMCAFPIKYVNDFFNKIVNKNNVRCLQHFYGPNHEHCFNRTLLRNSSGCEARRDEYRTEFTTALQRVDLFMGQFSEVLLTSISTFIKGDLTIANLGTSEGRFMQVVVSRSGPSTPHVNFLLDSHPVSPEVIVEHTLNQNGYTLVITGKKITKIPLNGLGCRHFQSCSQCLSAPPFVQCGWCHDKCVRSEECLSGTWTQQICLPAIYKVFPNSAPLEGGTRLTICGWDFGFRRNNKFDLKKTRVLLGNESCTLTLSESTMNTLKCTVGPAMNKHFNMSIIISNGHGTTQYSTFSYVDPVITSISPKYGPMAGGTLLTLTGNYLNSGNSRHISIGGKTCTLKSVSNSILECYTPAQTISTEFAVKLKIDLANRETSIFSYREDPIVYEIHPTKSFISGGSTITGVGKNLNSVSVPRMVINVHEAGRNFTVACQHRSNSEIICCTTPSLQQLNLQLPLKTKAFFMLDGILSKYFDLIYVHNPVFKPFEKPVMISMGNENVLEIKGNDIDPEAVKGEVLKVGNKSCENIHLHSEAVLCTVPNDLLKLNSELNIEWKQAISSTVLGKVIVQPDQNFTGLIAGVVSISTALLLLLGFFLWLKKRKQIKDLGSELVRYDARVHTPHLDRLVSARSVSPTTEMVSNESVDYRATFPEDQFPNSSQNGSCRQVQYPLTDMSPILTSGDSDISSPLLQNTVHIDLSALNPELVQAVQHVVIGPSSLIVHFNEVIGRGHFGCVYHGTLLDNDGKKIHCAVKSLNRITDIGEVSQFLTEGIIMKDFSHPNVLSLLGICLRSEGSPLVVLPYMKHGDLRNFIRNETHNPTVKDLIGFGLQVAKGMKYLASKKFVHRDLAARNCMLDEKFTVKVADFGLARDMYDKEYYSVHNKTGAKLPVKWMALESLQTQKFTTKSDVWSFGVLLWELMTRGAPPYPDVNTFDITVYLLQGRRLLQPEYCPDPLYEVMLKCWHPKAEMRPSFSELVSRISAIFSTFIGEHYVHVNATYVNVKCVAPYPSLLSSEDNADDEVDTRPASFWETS

A word on the IC50: it is the concentration that inhibits the measured activity by half. Take `COc1ccc2cc(-c3cnc(N)c4c(-c5ccc(Oc6ccccc6)cc5)csc34)ccc2c1`: the IC50 in [1] was greater than 10000 nM.

Turning to `Nc1ncc(-c2ccco2)c2scc(-c3ccc(Oc4ccccc4)cc3)c12`, the IC50 in data set [1] is 767 nM.

Turning to `Nc1ncc(C2CC2)c2scc(-c3ccc(Oc4ccccc4)cc3)c12`, in data set [1], the IC50 was greater than 10000 nM.

Turning to `Nc1ncc(-c2ccccc2)c2scc(-c3ccc(Oc4ccccc4)cc3)c12`, the IC50 in [1] is greater than 10000 nM.

In the case of `Nc1ncc(-c2ccncc2)c2scc(-c3ccc(Oc4ccccc4)cc3)c12`, the IC50 in data set [1] stood at 1950 nM.

As to `Nc1ncc(-c2ccc(N3CCOCC3)cc2)c2scc(-c3ccc(Oc4ccccc4)cc3)c12`, the IC50 in data set [1] came to 2300 nM.

Turning to `Nc1ncc(-c2ccc(Oc3ccccc3)cc2)c2scc(-c3ccc(Oc4ccccc4)cc3)c12`, the IC50 in data set [1] was greater than 10000 nM.

Consider `CCCCc1cnc(N)c2c(-c3ccc(Oc4ccccc4)cc3)csc12`, for which, in data set [1], the IC50 was greater than 10000 nM.

Consider `Nc1ncc(-c2cn[nH]c2)c2scc(-c3ccc(Oc4ccccc4)cc3)c12`, for which, in [1], the IC50 was found to be 1050 nM.

Turning to `Cn1cc(-c2cnc(N)c3c(-c4ccc(Oc5ccccc5)cc4)csc23)cn1`, the IC50 in data set [2] is greater than 10000 nM; in [3], greater than 10000 nM; in data set [4], 343 nM; in data set [1] it was 107 nM; in [5], greater than 10000 nM.

Regarding `CCn1cc(-c2cnc(N)c3c(-c4ccc(Oc5ccccc5)cc4)csc23)cn1`, the IC50 in data set [1] was found to be 176 nM.

On to `CCCCn1cc(-c2cnc(N)c3c(-c4ccc(Oc5ccccc5)cc4)csc23)cn1`, for which, in data set [1], the IC50 stood at 387 nM.

Turning to `Nc1ncc(-c2cnn(Cc3ccccc3)c2)c2scc(-c3ccc(Oc4ccccc4)cc3)c12`, the IC50 in data set [1] worked out at 699 nM.

Consider `COCCCn1cc(-c2cnc(N)c3c(-c4ccc(Oc5ccccc5)cc4)csc23)cn1`, for which, in data set [1], the IC50 was found to be 280 nM.

As usually defined, the Cmax is the maximum level reached in the sampled fluid or tissue. By Tmax is commonly meant the time at which the peak concentration occurs. The half-life is the time needed for the level to fall by half in the phase considered. A low value points to rapid decline. One may read the bioavailability as dose-corrected exposure relative to a reference, in per cent. Low readings indicate little systemic uptake, high ones much systemic uptake. Broadly, the MRT is a mean duration of stay, worked out from the concentration-time curve. What is called AUC(0-t) is exposure summed from dosing to a finite time, without extrapolation to infinity. A high value points to more exposure. As usually defined, the clearance is the rate of elimination divided by the concentration. One may read the CL/F as the apparent clearance, not corrected for the fraction that reaches the circulation. Consider `CNC(=O)Cn1cc(-c2cnc(N)c3c(-c4ccc(Oc5ccccc5)cc4)csc23)cn1`, for which the Cmax stood at 856 ng/mL in [6] and 2550 ng/mL in [7]. For the same compound, the IC50 in data set [2] was greater than 10000 nM; in data set [3], greater than 10000 nM; in [4], 284 nM; in [1], 12.8 nM; in [5], greater than 10000 nM. The Tmax was 6.6 min in [8] and 40.2 min in data set [15]. Further, the half-life in [9] was 21.6 min; in [19] it was 60.6 min. In data set [10], the bioavailability was 23.4%. The MRT in [11] came out at 25.8 min; in data set [13], 88.8 min. Also, the values for the AUC(0-t) in data set [12] and in [17] were 1460 ng·h/mL and 1370 ng·h/mL, respectively. The Vd in [14] came to 0.9 L/kg. The Vz in the data set on Rattus norvegicus is 13.3206 L/kg. Besides, the clearance in data set [16] is 28.6 mL/min/kg. In data set [18], this compound had a CL/F of 145 mL/min/kg.

Regarding `CN(C)S(=O)(=O)n1cc(-c2cnc(N)c3c(-c4ccc(Oc5ccccc5)cc4)csc23)cn1`, the IC50 in data set [1] stood at 528 nM.

With `CC(=O)n1cc(-c2cnc(N)c3c(-c4ccc(Oc5ccccc5)cc4)csc23)cn1`, in data set [1], the IC50 came to 454 nM.

As for `CNC(=O)Cn1cc(-c2cnc(N)c3c(-c4cccc(C(=O)Nc5ccccc5)c4)csc23)cn1`, the IC50 in [1] amounted to 291 nM.

As to `CNC(=O)Cn1cc(-c2cnc(N)c3c(-c4ccc(C(=O)Nc5ccccc5)cc4)csc23)cn1`, the IC50 in data set [1] turned out to be 137 nM.

As to `Cn1cc(-c2cnc(N)c3c(-c4ccc(NC(=O)c5cccc(Cl)c5)cc4)csc23)cn1`, the IC50 in data set [1] is 421 nM.

For `CNC(=O)Cn1cc(-c2cnc(N)c3c(-c4ccc(NC(=O)c5cccc(Cl)c5)cc4)csc23)cn1`, the IC50 in data set [1] came out at 409 nM.
